Test results taken from ChEMBL document CHEMBL4513216, “Probing the Open Global Health Chemical Diversity Library for Multistage-Active Starting Points for Next-Generation Antimalarials” (ACS Infect Dis, 2020).

Assay: Toxicity liver stage against HepG2, at 10uM
Assay type: cell-based
Set-up: test concentration 10 uM, cell line HepG2-A16-CD81EGFP
Conditions: human, HepG2-A16-CD81EGFP cells; read-out: INHIBITION
In short: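 Uninfected HepG2-A16-CD81EGFP cells, 3 × 10^3 per well, 1536-well, plated on prespotted compound at 10 μM final, parasite-free screening media added to match infected plates; puromycin 10 μM positive, DMSO 0.5% negative; run in parallel with 48 h PbLuc assay at 37 °C, 5% CO2; viability by CellTiter-Glo luminescence, normalized to controls.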

Structure (SMILES) | cytotoxicity at 10 µM [%]
O=C(Nc1ccccc1C(=O)NCCN1CCOCC1)c1ccco1 | -0.972
CC(C)N1CCOC[C@H]1c1nc(C(C)(C)C)c[nH]1 | -1.99
c1cc(-c2c[nH]c([C@@H]3COCCN3CC3CC3)n2)ccn1 | 6.82
CC(C)c1nnc(NC(=O)CSCc2cc(=O)n3ccccc3n2)s1 | 2.08
CN1CCN(CCCNC(=O)CCc2nc3cc(Br)cnc3[nH]2)CC1 | -124
COc1cccc2c1ccn2CCNC(=O)CCNc1ncccn1 | -6.27
O=C(NCCC(O)c1cccs1)c1ccco1 (stereo not given) | -14.7
O=C(NCCn1cnc(C2CCCC2)cc1=O)c1ccc(=O)[nH]n1 | -0.895
COC(=O)c1sccc1S(=O)(=O)NCCc1ccoc1 | 2.6
NCCc1c(-c2ccc(F)cc2)[nH][nH]c1=O | -1.3
COc1ccccc1-n1c(O)cc(C)c(C#N)c1=O | 2.74
CN1[C@@H](C(=O)NCC2CC2)C[C@@H]2CN(Cc3ccco3)C[C@@H]21 | 4.68
O=C(CCn1cc(Cl)cn1)Nc1nncs1 | -9.61
c1ccc(CCN2CCCC(c3ccnc4nccn34)C2)cc1 (stereo not given) | 4.22
Nc1c(C(=O)C2CCCN(C(=O)C3CC3)C2)cnn1-c1ccc(F)cc1 (stereo not given) | 6.12
O=C(N[C@@H]1CC[C@@H](N2CCOCC2)[C@@H]1O)c1cnn2cccnc12 | -27.1
O=C(c1n[nH]cc1Cl)N1CCCC(n2nnc3cc(F)ccc32)C1 (stereo not given) | -8.55
Cc1nn(C)cc1CN1CCc2nc(-c3cccnc3)nc(O)c2C1 | 22.5
CC(C)N1CCC(Cc2cncc(-c3ccccc3C(=O)O)n2)CC1 | 0.822
Cc1ccc(S(=O)(=O)N2CCN(CCC(N)=O)CC2)s1 | -9.88
Cc1ccc(F)c2c1CCCN2Cc1cc(=O)n(C)c(=O)n1C | 13.6
O=C(Nc1cccnc1N1CCSCC1)c1ccc2c(c1)CCC2 | -2.03

Structure (SMILES) | cytotoxicity at 10 µM [%]
Cc1cc(-n2c(C)cn(CN(C)C3CCS(=O)(=O)C3)c2=O)no1 (stereo not given) | -0.872
CN(C)CCN(Cc1ccc(F)cc1)C(=O)c1ccn(C)c(=O)c1 | -4.62
CC(C)(C)CNC(=O)c1ccc(C(=O)O)nc1 | 10.4
Cc1ccc(CNC(=O)Nc2nnc(C(C)C)s2)n1C | -10
COc1ccccc1CCNC(=O)N(C)C(C)CS(C)(=O)=O (stereo not given) | -48.8
CC(C)N(C(=O)Cn1nc2n(c1=O)CCCCC2)C1CCC1 | -7.62
CN(Cc1ccccc1)c1ccc(C(F)(F)F)cn1 | 10.2
CCS(=O)(=O)CC(=O)Nc1c(C)cnn1Cc1cc(F)ccc1F | -4.96
CCOCCNC(=O)c1cc(Br)c2c(c1)OCCO2 | 1.41
Cc1nc(CN2CCC(CNC(=O)C3(C#N)CCCC3)CC2)oc1C | 1.29
CCOC(C)c1noc(CN2CCN(Cc3cccc(F)c3)CC2)n1 (stereo not given) | 7.66
COc1ccccc1N1CCCC(Nc2ncccn2)C1=O (stereo not given) | 4.96
Cc1cc(F)cc(S(=O)(=O)NC(=O)CCc2cncc(F)c2)c1 | 7.78
CN(Cc1cscn1)C1CCN(C(=O)OC(C)(C)C)CC1 | -3.76
CC(C)N1CCC(Nc2ccn(Cc3ccccn3)n2)C1=O (stereo not given) | -2.43
Cc1nnc2ccc(C(=O)N3CCSC(C)(C)C3)cn12 | -3.54
CCC(C)NC(=O)c1ccc(NC(=O)CCc2ccncc2)c(C)c1 (stereo not given) | 4.31
Cc1cc(C)cc(C(=O)NCCCC2(C3OCCO3)CCOCC2)c1 | 9.4
c1ccn2c(C3CCCN3Cc3nc(C4CC4)no3)nnc2c1 (stereo not given) | -2.59
COC1CCN(C(=O)c2nn(-c3ccc(C(C)C)cc3)cc2O)CC1 | -42.9
Cn1cc(C2COC3(CCN(C(=O)c4cnccn4)CC3)C2)cn1 (stereo not given) | -68.5
CC1=N[C@@]2(CC[C@@H]3CN(S(=O)(=O)CC(C)C)C[C@@H]32)C(=O)N1C | -84.6

Structure (SMILES) | cytotoxicity at 10 µM [%]
Cn1nc(Cn2ccnc2)c2c1CN(C(=O)c1ccc[nH]1)C2 | -62.7
CCC1=N[C@@]2(CC[C@@H]3CN(C(=O)NCc4cccc(F)c4)C[C@@H]32)C(=O)N1 | -69.4
Cc1nc(CN2C(=O)CC[C@@H]3[C@H]2CCN3C(=O)NC2CC2)cs1 | 9.37
Cc1nc2cc(C(=O)N3C[C@@H](NS(C)(=O)=O)[C@H](C(C)C)C3)ccc2[nH]1 | -4.47
CC(=O)NC1CCN(c2ncnc3c2c(C)nn3C)C1 (stereo not given) | -2.78
Cc1ccnc(N2Cc3cnn(Cc4ccc(F)cc4)c3C2)n1 | 3.59
CSCCC(=O)NCc1cc2n(n1)CCCN(C1CCCCC1)C2 | 19.9
CCC(C)N(Cc1ccncc1)Cc1ccccc1Cn1cccn1 (stereo not given) | -44.4
Cc1cc(N2CCC(c3ncc[nH]3)CC2)cc(C)n1 | -1.95
CC(=O)NCCc1ncnn1-c1ccc(F)c(Cl)c1 | -15
CCC(c1nc(C(C)C)nn1-c1ccccn1)n1cccn1 (stereo not given) | 5.66
CCn1nc(C)cc1C(=O)N1C[C@@H](CN(C)C)[C@@H](CO)C1 | 3.3
C[C@@H]1CN(S(=O)(=O)N2CCOCC2)C[C@@]1(O)C1CC1 | 5.91
Cc1cc(CN[C@H](C(N)=O)[C@@H](C)O)c(C)s1 | 9.5
COCCCN1C(=O)CC[C@H]2CN(Cc3ncc[nH]3)CC[C@H]21 | -0.462
CCCc1nc(N2CCCN(c3ccncc3)CC2)c2cnn(C)c2n1 | -2.47
Cc1cnn(CC(=O)N2CCC3(CCC(=O)N(C4CCCC4)C3)CC2)c1 | 3.03
Cc1n[nH]c(C)c1CCC(=O)NCC1CCCN(C2CCCC2)C1 (stereo not given) | -6.32
CCCN(Cc1ccc(S(=O)(=O)NC)cc1)Cc1ccccc1OC | -0.89
O=C(c1ccc(-c2cccc3c2CCNC3)o1)N1CCOCC1 | 3.34
OC1CCN(c2ccnc(NCCc3ccccc3Cl)n2)CC1 | 16.5
CCNc1ncc(C(=O)NC(CCN(C)C)c2ccccc2)cn1 (stereo not given) | 4.8

Structure (SMILES) | cytotoxicity at 10 µM [%]
CC(Cn1cccn1)C(=O)N1CCC(NS(C)(=O)=O)CC1 (stereo not given) | -8.34
c1ccc(-c2ncc(CN3CCCCC3CCn3cccn3)cn2)nc1 (stereo not given) | -3.34
Cc1cnc(N)nc1NCCSCc1[nH]cnc1C | 4.34
COc1cc(N2CCC(c3nccn3Cc3cccnc3)CC2)ncn1 | -4.4
O=C(NC1CCCCC1)N1C[C@H]2CN(c3cnccn3)C[C@@]2(C(=O)O)C1 | 13.7
CC(=O)N1CCC(c2nccnc2Oc2ccccc2)CC1 | 3.7
CCc1noc(C)c1C(=O)N1CCCCC1Cn1cc(C)cn1 (stereo not given) | 10.8
OCCn1nccc1C1CCN(CCOc2ccc(Cl)cc2)CC1 | -4.68
COc1ccc(OCCN(C)Cc2nc3c(cnn3C)c(=O)[nH]2)cc1 | -4.03
COc1cccc(C(=O)NS(=O)(=O)c2cccc(C#N)c2)c1 | -6.12
COc1cccc(CNCc2c(C)nn(C)c2N(C)C)c1 | -2.51
Cc1cc(CN2CCN(C(=O)NC(C)c3cccs3)CC2)on1 (stereo not given) | -7.72
Cc1cc(C)n(CC2CCCN2C(=O)c2ccc(N(C)C)nn2)n1 (stereo not given) | 1.53
Cc1nc(C)n(CC2CCCN(CCc3ccccc3)C2)n1 (stereo not given) | -3.12
CCOc1cccc2c1OCC(C(=O)NS(=O)(=O)c1ccc(Br)s1)=C2 | -11.6
Cc1nc2c(c(C)c1CC(=O)NCc1ccccc1F)c(=O)[nH]n2C | -5.52
CCNc1cc2c(nn1)CCN(C(=O)c1ccoc1)C2 | -6.9
CCc1nc(CN2CCCN(C(=O)c3cc(C)on3)CC2)cs1 | -7.81
O=C(CN1CCCC(Cn2cncn2)C1)NCc1ccco1 (stereo not given) | -0.587
O=C(CCC1CCCO1)NCc1ccnc(-n2cccn2)c1 (stereo not given) | -14.6
O=C(CCc1cccs1)N1CCC(Nc2cccnn2)CC1 | -10.5
Cc1nc(C2CCCN(C(=O)c3ccc(OCC4CC4)cc3)C2)no1 (stereo not given) | -7.69

Structure (SMILES) | cytotoxicity at 10 µM [%]
CCc1nnc2n1CCN(Cc1ccc(C(=O)N3CCCC3)cc1)C2 | -3.29
CC(C)(C)C(=O)NS(=O)(=O)c1ccc(C#N)cc1C(F)(F)F | -7.52
CCC(NC(=O)c1ccco1)c1ccccc1OCC(=O)N1CCCC1 (stereo not given) | 4.9
O=C(O)c1cc(S(=O)(=O)N2CCOc3ccccc32)ccc1F | -2.94
CC(=O)N(Cc1noc(C2CC2)n1)C1CCN(Cc2ccncc2)C1 (stereo not given) | -13.8
Cc1nn(C)c(C)c1CC(=O)N1CCC(N(C)c2cccnn2)CC1 | -3.33
Cc1nn(CC(=O)N2CCC(Nc3cccnn3)CC2)c(C)c1Cl | -12
OC(CN1CCCCCCC1)c1ccc(F)cc1 (stereo not given) | -10.4
CC(NC(=O)NCCCn1ccnc1)c1ccc2c(c1)CCC(=O)N2 (stereo not given) | -4.74
Cn1cc(C2CCCN2C(=O)Cc2n[nH]c3ccccc23)cn1 (stereo not given) | 2.56
Cc1cnn(CC2CCCN2Cc2nc3ccccc3n2C)c1 (stereo not given) | -14.5
Cc1cc(C)n(CC2CCCCN2C(=O)c2cnn(C)c2)n1 (stereo not given) | 6.79
COc1cccc(COCC(=O)N2CCCC(n3ccnc3)C2)c1 (stereo not given) | -8.38
OCC1CCCN1c1cc(NCc2ccc(Cl)s2)ncn1 (stereo not given) | -2.96
Cn1cncc1CN1CCC(O)(Cn2nc(-c3cccs3)oc2=O)CC1 | -5.46
c1cc(CN2CCOCC3(CCN(CC4CCOCC4)CC3)C2)ccn1 | -82.6
Cc1ncsc1C(=O)NCCn1nc(C2CCNC2)c2cccnc21 (stereo not given) | -0.98
COCCNC(=O)[C@@]12CCO[C@@H]1CCN(Cc1ccc(OC)cc1)C2 | -77.8
O=C(Cc1ccccc1F)N1C[C@@H]2COC[C@]2(COc2cccnc2)C1 | 9.29
COCc1ccc(CN2CCC(O)(Cn3ccc4ncccc43)CC2)o1 | 4.45
c1cnc2c(c1)cc([C@@H]1CCCO1)n2CCN1CCCCC1 | -25.9
COc1ccc(/C=C/CN2C[C@@H]3CC[C@H]2CN(S(=O)(=O)N(C)C)C3)cc1 | -2.72
